In brackets after ≈: the same amount, converted by molar mass.
How the values were obtained:
Huh-7 [1] = assay: Cytotoxic concentration of compound HC40 cells determined by using MTT assay; format: functional; conditions: Homo sapiens
Huh-7 [2] = assay: Anti-Hepatitis C Viral IRES activity of compound by measured as Fluci signal in HC40 cells; format: functional, cell-based; conditions: Homo sapiens
Method in brief: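 Huh7-derived HC40 line expressing CAT-IRES-Fluci under a CMV promoter, so luciferase reports IRES-dependent translation. Cells seeded at 1.5×10^4/well 24 h before dosing. Compounds added at various concentrations in 0.2% DMSO final and incubated 24 h at 37 °C. Cells washed twice in PBS, lysed 10 min in the dark in luciferin lysis buffer, then luciferase read.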

[3] = Ratio of inhibitory concentration against Hepatitis C Viral IRES in HC40 cells to that of HCF cells was determined; format: functional
Method in brief: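 Ratio of the HC40 value to the HCF value. HCF cells are pooled Huh-7 stably transfected with CMV-Fluci (CMV control, no IRES control). Both lines seeded at 1.5×10^4/well 24 h ahead, dosed at various concentrations in 0.2% DMSO final for 24 h at 37 °C, washed twice in PBS, lysed in luciferin buffer for 10 min in the dark, and luciferase read.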

Structure (SMILES)	CC50 (Huh-7 [1]) [µg/mL]	IC50 (Huh-7 [2]) [µg/mL]	Ratio [3]
CCN(CC)c1ccc2[o+]c3cc(C)c(N)cc3nc2c1.[Cl-]	< 1	1	3
Nc1ccc2c(c1)NC(=O)c1cc(N)cnc1O2	> 10	> 10	
Cc1cc2nc3ccc(N(C)C)cc3nc2cc1I	> 10	> 10	
Cc1cc2nc3ccc(O)cc3nc2cc1N	> 10	3.74 (≈ 16.6 µM)	>2.7
CN(C)c1ccc(Nc2ccc(N(C)C)cc2)cc1	2.3 (≈ 9.01 µM)	2.19 (≈ 8.58 µM)	0.8
Nc1ccc2c(c1)Oc1ncccc1C(=O)N2	> 10	> 10	
Nc1ccc2[nH]c3ccc(N)cc3c2c1	> 10	> 10	
Nc1cc2nc3ccccc3nc2cc1N	> 10	4.03 (≈ 19.2 µM)	2.5
Nc1ccc(Nc2ccc(N)cc2)cc1		> 10	
CN(C)c1ccc2c(c1)Sc1cc(N(C)C)ccc1N2C(=O)c1ccccc1	> 10	> 10	
Cc1cc2nc3ccc(N(C)C)cc3nc2cc1N	> 10	0.02 (≈ 0.0793 µM)	10
Cc1cc2c(cc1N)N(c1ccccc1C)c1cc(N(C)C)c(C)cc1N2	> 10	1 (≈ 2.79 µM)	1
CN(C)c1ccc(C(=O)c2ccc(N(C)C)cc2)cc1 [MICHLER'S KETONE]		> 10	
CC(=O)[O-].Nc1ccc2nc3ccc(N)cc3[s+]c2c1 [THIONIN ACETATE]	4.67	2.86	1.7

From ChEMBL document CHEMBL1133128, “Hepatitis C viral IRES inhibition by phenazine and phenazine-like molecules” (Bioorg Med Chem Lett, 2000)
